Assay results from ChEMBL document CHEMBL4680159, “Novel modified leucine and phenylalanine dipeptides modulate viability and attachment of cancer cells” (2020).
Calls of active or inactive are those of the source. The rule behind the calls is not given here.

Legend:
[1] = test system: K562; experiment: Antiproliferative activity against human K562 cells assessed as growth inhibition measured after 72 hrs by calcein AM dye-based fluorescence assay; assay type: functional
Outline: (§1)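 Cells exposed to three-fold compound dilutions in triplicate for 72 h. Calcein AM then added and live-cell fluorescence read at 485/538 nm (ex/em). GI50 taken from dose-response curves. Values from at least triplicate measurements.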

[2] = test system: CCRF-CEM; experiment: Antiproliferative activity against human CEM cells assessed as growth inhibition measured after 72 hrs by calcein AM dye-based fluorescence assay; assay type: functional; outline: as §1
[3] = test system: G-361; experiment: Antiproliferative activity against human G361 cells assessed as growth inhibition measured after 72 hrs by calcein AM dye-based fluorescence assay; assay type: functional; outline: as §1
[4] = test system: MCF7; experiment: Antiproliferative activity against human MCF7 cells assessed as growth inhibition measured after 72 hrs by calcein AM dye-based fluorescence assay; assay type: functional; outline: as §1
[5] = test system: HCT-116; experiment: Antiproliferative activity against human HCT116 cells assessed as growth inhibition measured after 72 hrs by calcein AM dye-based fluorescence assay; assay type: functional; outline: as §1
[6] = test system: HCT-116; experiment: Antiproliferative activity against human HCT-116 cells assessed as increase in cell death at 25 uM measured after 24 hrs by IncuCyte live-cell imaging analysis; assay type: functional, cell-based
Outline: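 HCT-116 cells plated at 10 000 cells/well and exposed to compounds at 25 µM for 24 h. Cell membrane integrity/death followed in real time by live-cell imaging with a Cytotox Red reagent.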

Structure (SMILES)	GI50 [1] [µM]	GI50 [2] [µM]	GI50 [4] [µM]	GI50 [5] [µM]	GI50 [3] [µM]	Activity [6]
CC(C)C[C@H](NC(=O)c1cc(Cl)ccc1O)C(=O)Nc1ccc(C(F)(F)F)cc1	5	5				
CC(C)C[C@H](NC(=O)c1cc(Cl)ccc1O)C(=O)N[C@@H](CC(C)C)C(=O)N1CCOCC1	> 50	54.9				
CC(C)C[C@H](NC(=O)c1cc(Cl)ccc1OCc1ccccc1)C(=O)N[C@@H](CC(C)C)C(=O)N1CCOCC1	21	20.1				
CC(C)C[C@H](NC(=O)c1cc(Cl)ccc1OCc1ccccc1)C(=O)N[C@@H](CC(C)C)C(=O)Nc1ccc(C(F)(F)F)cc1	74.6	59.9				
COc1ccc(NC(=O)[C@H](CC(C)C)NC(=O)[C@H](CC(C)C)NC(=O)c2cc(Cl)ccc2OCc2ccccc2)cc1	68.3	53.2				
CC(C)C[C@H](NC(=O)c1cc(Cl)ccc1OCc1ccccc1)C(=O)Nc1ccc(C(F)(F)F)cc1	> 50	35.4				
Cc1ccc(NC(=O)[C@H](CC(C)C)NC(=O)[C@H](CC(C)C)NC(=O)c2cc(Cl)ccc2O)cc1	30.7	13.2				
CC(C)C[C@H](NC(=O)c1cc(Cl)ccc1OCc1ccccc1)C(=O)N[C@@H](CC(C)C)C(=O)NC1CCCCC1	19.8	9.8				
CC(C)C[C@H](NC(=O)c1cc(Cl)ccc1O)C(=O)N[C@@H](CC(C)C)C(=O)Nc1ccc(C(F)(F)F)cc1	7.5	6.2	5.3	5.8	11.5	
COc1ccc(NC(=O)[C@H](CC(C)C)NC(=O)[C@H](CC(C)C)NC(=O)c2cc(Cl)ccc2O)cc1	51	23.3				
CC(C)C[C@H](NC(=O)c1cc(Cl)ccc1O)C(=O)N[C@@H](CC(C)C)C(=O)Nc1nccs1	31.1	19.7				
CC(C)C[C@H](NC(=O)c1cc(Cl)ccc1O)C(=O)N[C@@H](CC(C)C)C(=O)NC1CCCCC1	55.7	38.2				

Now from value to molecule, other results behind:

GI50 [1] [µM]	GI50 [2] [µM]	GI50 [4] [µM]	GI50 [5] [µM]	Structure (SMILES)	GI50 [3] [µM]	Activity [6]
5.2	4.5			O=C(N[C@@H](Cc1ccccc1)C(=O)Nc1ccc(C(F)(F)F)cc1)c1cc(Cl)ccc1O		
5.8	3.1	5.2	3	O=C(N[C@@H](Cc1ccccc1)C(=O)N[C@@H](Cc1ccccc1)C(=O)Nc1ccc(Cl)c(Cl)c1)c1cc(Cl)ccc1O	4.5	
87.7	52.8			Cc1ccc(NC(=O)[C@H](CC(C)C)NC(=O)[C@H](CC(C)C)NC(=O)c2cc(Cl)ccc2OCc2ccccc2)cc1		
9.9	32.8			O=C(N[C@@H](Cc1ccccc1)C(=O)N[C@@H](Cc1ccccc1)C(=O)Nc1ccc(Cl)c(Cl)c1)c1cc(Cl)ccc1OCc1ccccc1		
12.7	11.3			O=C(N[C@@H](Cc1ccccc1)C(=O)N[C@@H](Cc1ccccc1)C(=O)Nc1ccc(C(F)(F)F)cc1)c1cc(Cl)ccc1OCc1ccccc1		
> 50	31.5			O=C(N[C@@H](Cc1ccccc1)C(=O)Nc1ccc(C(F)(F)F)cc1)c1cc(Cl)ccc1OCc1ccccc1		
3.2	2.6	4.1	4	CC(C)C[C@H](NC(=O)c1cc(Cl)ccc1O)C(=O)N[C@@H](CC(C)C)C(=O)Nc1ccc(Cl)c(Cl)c1	5.2	inactive
20.1	10.2			CC(C)C[C@H](NC(=O)c1cc(Cl)ccc1O)C(=O)N[C@@H](CC(C)C)C(=O)Nc1ccccc1		
> 100	56.4			CC(C)C[C@H](NC(=O)c1cc(Cl)ccc1OCc1ccccc1)C(=O)N[C@@H](CC(C)C)C(=O)Nc1ccc(Cl)c(Cl)c1		
57.5	45.4			CC(C)C[C@H](NC(=O)c1cc(Cl)ccc1OCc1ccccc1)C(=O)N[C@@H](Cc1ccccc1)C(=O)Nc1ccc(Cl)c(Cl)c1		
5.1	4.7	5.6	4.5	O=C(N[C@@H](Cc1ccccc1)C(=O)N[C@@H](Cc1ccccc1)C(=O)Nc1ccc(C(F)(F)F)cc1)c1cc(Cl)ccc1O	5.1	
71.2	48.9			CC(C)C[C@H](NC(=O)c1cc(Cl)ccc1OCc1ccccc1)C(=O)N[C@@H](CC(C)C)C(=O)Nc1ccccc1		
